Results on 15 compounds are retold here after ChEMBL document CHEMBL3232997, “Synthesis and biological evaluation of a series of benzoxazole/benzothiazole-containing 2,3-dihydrobenzo[b][1,4]dioxine derivatives as potential antidepressants” (Bioorg Med Chem Lett, 2014).

pKi: −log10 of the molar value. Calls of active or inactive are those of the source. No cut-off for these calls is given here.

Data set [1] has as its system Mus musculus. Put plainly: Antidepressant activity in Kunming mouse assessed as decrease in immobility time at 40 mg/kg, po by forced swimming test. The format is functional, organism-based. Set-up: dose 40 mg/kg.
Data set [2] concerns Mus musculus. Nature of the data set: Antidepressant activity in Kunming mouse assessed as decrease in immobility time at 40 mg/kg, po by tail suspension test. The format is functional, organism-based. Further details: dose 40 mg/kg.
Data set [3] concerns the target T1, 5-hydroxytryptamine receptor 1A (Rattus norvegicus, UniProt P19327).
T1 sequence (P19327 whole entry): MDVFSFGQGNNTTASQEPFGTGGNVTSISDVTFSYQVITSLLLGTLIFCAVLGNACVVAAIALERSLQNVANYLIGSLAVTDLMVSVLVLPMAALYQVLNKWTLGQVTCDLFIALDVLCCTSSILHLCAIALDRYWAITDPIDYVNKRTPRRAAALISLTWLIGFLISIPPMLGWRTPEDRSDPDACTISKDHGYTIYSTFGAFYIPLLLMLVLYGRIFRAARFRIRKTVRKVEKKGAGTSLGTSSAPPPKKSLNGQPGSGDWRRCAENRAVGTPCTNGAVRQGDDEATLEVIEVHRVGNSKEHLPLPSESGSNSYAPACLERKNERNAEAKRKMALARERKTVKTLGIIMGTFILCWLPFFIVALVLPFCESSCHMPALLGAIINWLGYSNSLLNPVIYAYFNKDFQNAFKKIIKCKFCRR
Put plainly: Displacement of [3H]8-OH-DPAT from rat cerebral cortex 5-HT1A receptor after 30 mins by liquid scintillation counting. The format is tissue-based. In a few lines: (§1)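 Competition binding on rat cerebral cortex homogenates. 5-HT1A was labelled with [3H]-8-hydroxy-2-(di-n-propylamino)tetralin and 5-HT2A with [3H]ketanserine. The method followed a previously reported procedure. Ki values are reported as mean ± SEM.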
On the technique in general: In a radioligand displacement assay an active substance lowers the binding of a labelled ligand.

Data set [4] deals with 5-hydroxytryptamine receptor 2A (Rattus norvegicus, UniProt P14842). Put plainly: Displacement of [3H]-ketanserin from rat cerebral cortex 5-HT2A receptor after 30 mins by liquid scintillation counting. The format is tissue-based. In a few lines:
as §1

For data set [5], the system named is Mus musculus. Put plainly: Toxicity in Kunming mouse assessed as locomotor activity at 10 mg/kg, po measured for 10 mins (reference value: 1165 +/- 263 cm). The format is organism-based. Set-up: dose 10 mg/kg, route oral. The following applies: in vivo. In a few lines:
(§2)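 Mice were given test compound orally, with a vehicle-treated group as control. Locomotor activity was recorded for 10 min and reported as distance travelled (cm). Values are mean ± SEM, n = 10 per group. The test was used to rule out false positives in the swim and tail-suspension tests.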

Data set [6] deals with Mus musculus. Nature of the data set: Toxicity in Kunming mouse assessed as locomotor activity at 40 mg/kg, po measured for 10 mins (reference value: 1165 +/- 263 cm). The format is organism-based. Set-up: dose 40 mg/kg, route oral. Particulars: in vivo. In a few lines:
as §2

Data set [7] deals with Mus musculus. Nature of the data set: Antidepressant activity in po dosed Kunming mouse assessed as decrease in immobility time by forced swimming test. The format is functional.
Data set [8] relates to Mus musculus. Put plainly: Toxicity in Kunming mouse assessed as locomotor activity at 100 mg/kg, po measured for 10 mins (reference value: 1165 +/- 263 cm). The format is organism-based. Further details: dose 100 mg/kg, route oral. The following applies: in vivo. The gist of the method:
as §2

Chain of 5-hydroxytryptamine receptor 2A (P14842 whole entry): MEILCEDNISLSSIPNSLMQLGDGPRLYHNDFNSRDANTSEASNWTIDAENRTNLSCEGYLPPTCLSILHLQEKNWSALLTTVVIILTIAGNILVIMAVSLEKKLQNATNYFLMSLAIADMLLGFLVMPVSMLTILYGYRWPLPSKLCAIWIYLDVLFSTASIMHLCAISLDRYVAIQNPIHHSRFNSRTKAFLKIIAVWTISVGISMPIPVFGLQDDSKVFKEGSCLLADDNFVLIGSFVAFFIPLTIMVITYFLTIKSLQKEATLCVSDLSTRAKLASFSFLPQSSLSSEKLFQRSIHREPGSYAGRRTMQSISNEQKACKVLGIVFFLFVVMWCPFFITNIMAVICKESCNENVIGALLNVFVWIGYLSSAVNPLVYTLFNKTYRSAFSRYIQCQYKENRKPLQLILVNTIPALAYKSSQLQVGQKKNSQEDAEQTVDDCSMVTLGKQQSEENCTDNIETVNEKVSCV

As for `O=C(NCCCN1CCC(c2nc3ccccc3o2)CC1)C1COc2ccccc2O1` (stereo not given), in data set [1], the “Decrease in immobility time” value was “Active”. Besides, in data set [2], the “antidepressant activity (active/inactive)” value was “Active”. Also, the negative-log Ki (pKi) is 7.08 in data set [3] and 7.06 in data set [4].
For `O=C(NCCCN1CCC(c2nc3ccccc3s2)CC1)C1COc2ccccc2O1` (stereo not given), the “Decrease in immobility time” value in data set [1] is “Active”. The “antidepressant activity (active/inactive)” value in data set [2] is “Active”. The figures for the pKi in data set [3] and in data set [4] were 7.07 and 7.05, respectively.
`CC1Oc2ccccc2OC1COCCCN1CCC(c2nc3ccccc3s2)CC1` (stereo not given): the values for the pKi in data set [3] and in data set [4] were 6.99 and 6.88, respectively.
Consider `c1ccc(C2Oc3ccccc3OC2COCCCCCN2CCC(c3nc4ccccc4o3)CC2)cc1` (stereo not given), for which the values for the pKi in data set [3] and in data set [4] were 6.97 and 9.13, respectively.
For `c1ccc2c(c1)OCC(COCCCN1CCC(c3nc4ccccc4s3)CC1)O2` (stereo not given) the same measures were 7.04 and 7.55.
Consider `CN(C)CCCN1c2ccccc2CCc2ccccc21` [IMIPRAMINE], for which the Activity in data set [5] is recorded as 1248 cm.
Take `c1ccc(C2Oc3ccccc3OC2COCCCN2CCC(c3nc4ccccc4o3)CC2)cc1` (stereo not given): the “Decrease in immobility time” value in data set [1] is “Active”. In addition, the “antidepressant activity (active/inactive)” value in data set [2] was “Active”. Further, the pKi in data set [3] is 7.29; in data set [4], 8.39.
For the compound `c1ccc(C2Oc3ccccc3OC2COCCCCCN2CCC(c3nc4ccccc4s3)CC2)cc1` (stereo not given), the negative logarithm of the Ki (pKi) was 6.88 in data set [3] and 6.83 in data set [4].
Regarding `c1ccc(C2Oc3ccccc3OC2COCCCCN2CCC(c3nc4ccccc4o3)CC2)cc1` (stereo not given), the “Decrease in immobility time” value in data set [1] was “Active”. Moreover, the Activity turned out to be 1114 cm in data set [6], 1180 cm in data set [5] and 1150 cm in data set [8]. Also, in data set [2], the “antidepressant activity (active/inactive)” value was “Active”. Moreover, in data set [7], the median effective dose (ED50) was found to be 39 mg/kg. The negative logarithm of the Ki (pKi) was 7.77 in data set [3] and 9.15 in data set [4].
Regarding `O=C(NCCN1CCC(c2nc3ccccc3o2)CC1)C1COc2ccccc2O1` (stereo not given), the pKi is 7.12 in data set [3] and 7.06 in data set [4].
Consider `CC1Oc2ccccc2OC1COCCCN1CCC(c2nc3ccccc3o2)CC1` (stereo not given), for which the negative-log Ki (pKi) is 6.82 in data set [3] and 8.09 in data set [4].
As to `c1ccc(C2Oc3ccccc3OC2COCCCN2CCC(c3nc4ccccc4s3)CC2)cc1` (stereo not given), the “Decrease in immobility time” value in data set [1] is “Active”. In data set [2], the “antidepressant activity (active/inactive)” value was “Active”. Also, the pKi was 6.87 in data set [3] and 7.72 in data set [4].
In the case of `O=C(NCCN1CCC(c2nc3ccccc3s2)CC1)C1COc2ccccc2O1` (stereo not given), the negative-log Ki (pKi) in data set [3] is 7.03; in data set [4], 6.95.
`c1ccc2c(c1)OCC(COCCCN1CCC(c3nc4ccccc4o3)CC1)O2` (stereo not given): the pKi in data set [3] is 6.92; in data set [4] it was 7.52.
With `c1ccc(C2Oc3ccccc3OC2COCCCCN2CCC(c3nc4ccccc4s3)CC2)cc1` (stereo not given), in data set [1], the “Decrease in immobility time” value is “Active”. Besides, in data set [2], the “antidepressant activity (active/inactive)” value is “Active”. Besides, the values for the negative-log Ki (pKi) in data set [3] and in data set [4] were 7.51 and 7.62, respectively.

The term pKi denotes the Ki on a negative log10 scale, so that one unit is a factor of ten. Read a low pKi as a high Ki. Usually ED50 stands for the midpoint of the dose-response relation.
